# HTR2A ag = agonists of mouse serotonin 5-HT2A receptor (HTR2A); activation, % at 7.6 µM; hit rate 0.66% among 360,000; P35363; AID 624169; CHO-K1 mHTR2A beta-arrestin complementation, luminescence; percent of 30 µM serotonin response;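 active means activation above a run cutoff, the mean activation of all tested compounds plus 3 SD, cut at about 14% in these data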;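 further: 0% = plate median of compound wells and 100% = 30 µM serotonin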
# Target sequence (P35363 whole entry, looked up): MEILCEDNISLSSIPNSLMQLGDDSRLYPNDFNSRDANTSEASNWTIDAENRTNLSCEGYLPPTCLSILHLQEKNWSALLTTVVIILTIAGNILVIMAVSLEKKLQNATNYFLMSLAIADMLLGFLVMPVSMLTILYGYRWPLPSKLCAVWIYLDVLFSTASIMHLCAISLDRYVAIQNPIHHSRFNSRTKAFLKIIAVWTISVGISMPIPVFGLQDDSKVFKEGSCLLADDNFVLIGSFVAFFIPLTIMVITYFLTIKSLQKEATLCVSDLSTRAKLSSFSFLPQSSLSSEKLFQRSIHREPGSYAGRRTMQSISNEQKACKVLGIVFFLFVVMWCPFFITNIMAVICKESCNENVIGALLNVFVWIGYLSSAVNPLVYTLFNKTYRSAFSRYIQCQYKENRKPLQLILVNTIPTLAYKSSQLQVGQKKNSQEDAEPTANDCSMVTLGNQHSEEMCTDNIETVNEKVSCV
# APJ ag = APJ receptor agonism; P35414; CHO-K1 APJ PathHunter beta-arrestin, luminescence; 0% DMSO wells, 100% apelin; activation, % at 20 µM; hit rate 0.11% among 330,000; AID 2520;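 active means activation more than six SD over the plate average, tested at 20 µM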;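 further: 0% = DMSO alone and 100% = apelin-13 at 10 nM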
#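 Incubation: overnight seeding, 90 min compound at 25 °C, 1 h detection; test system: PathHunter CHO-K1 APJ (AGTRL-1) beta-arrestin reporter cells; amount: 1000 cells/well; doses: one dose, 20 µM compound, 1% DMSO; measured by: beta-gal luminescence; measure: agonist-driven arrestin binding to APJ; benchmarks: negative DMSO alone, positive Apelin-13 at 10 nM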
# CXCR6 block = inhibitors of human CXCR6 receptor. O00574. CHO-K1 PathHunter CXCR6 beta-arrestin, luminescence. inhibition, % at 20 µM. hit rate 0.36% among 360,000; in the data active means inhibition above about 34%, passing the limit was not always enough;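 further: antagonist mode with CXCL16 agonist at 10 nM final; 0% = 10 nM CXCL16 with DMSO and 100% = unstimulated wells without agonist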
# CCR6 antagonist = CCR6 (human) receptor antagonism; AID 493098; inhibition, % at 20 µM; P51684; hit rate 0.49% among 340,000; CHO-K1 CCR6 PathHunter beta-arrestin, luminescence, CCL20-stimulated;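 active means compounds whose inhibition of the agonist-driven luminescence signal at 20 µM reaches about 50%, limit read from the data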;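 further: cells stimulated with CCL20 at 14 nM final; plate controls were DMSO with CCL20 for no effect and DMSO without agonist for full effect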
# APJ antagonist = APJ receptor antagonism; P35414; CHO-K1 APJ beta-arrestin complementation, luminescence; inhibition, % at 20 µM; hit rate 0.32% among 330,000; AID 2521;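 active means inhibition above about 40% at 20 µM, limit read from the data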;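 further: cells challenged with 10 nM apelin-13 agonist together with compound; plate controls were apelin-13 plus DMSO wells for no effect and DMSO wells lacking apelin-13 for full effect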
# EBI2 block = EBI2 (human) antagonism; P32249; EBI2 beta-arrestin recruitment, luminescence, 7a,25-OHC stimulated; inhibition, % at 5 µM; hit rate 0.81% among 360,000; AID 651636; in the data active means inhibition above about 38%;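 further: enzyme fragment complementation signal reports receptor beta-arrestin coupling in cells; 0% = agonist plus DMSO wells and 100% = wells without agonist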
# The depositor's hits bear a star; x = not tested or not shown. Rows were chosen to be rich in hits. Some 2.2% of all compounds tested hit in one or more screens of this group.
SMILES,HTR2A ag,APJ ag,CXCR6 block,CCR6 antagonist,APJ antagonist,EBI2 block
COc1cc(N=Nc2ccc(Br)cc2)cc(C=O)c1O,-5,x,53*,x,x,20
C=CCn1c(SCC(=O)N2CCOCC2)nc2c([nH]c3ccccc32)c1=O,0,7,8,4,-35,12
CC1(C(=O)NCc2ccccc2)CSCC(=O)N1C1CC1 (centres undefined),2,x,x,x,x,-6
CCN1CCN(CC(O)COc2ccc(C(C)=O)cc2)CC1 (centres undefined),-3,-1,-8,3,14,1
C=CCn1cccc(/C=C/C(=O)c2ccc(C(C)(C)C)cc2)c1=S,-8,x,19,37,x,44*
COC(=O)[C@]12CCCCC=C1N(Cc1ccc(Cl)cc1Cl)C(=O)[C@H](CC(=O)NCCC(C)C)C2,2,x,4,x,x,22
CCOC(=S)SCC(=O)Nc1nc(-c2ccc(Br)cc2)cs1,0,-3,2,-25,18,69*
CCN(CC)c1ccc(/C=C(\C#N)C(=O)c2ccc(Br)cc2)cc1,-1,x,30,32,x,45*
COc1ccc(C/C(N)=N/OC(=O)c2ccc(Cl)cc2)cc1,-1,7,-27,-4,-19,13
CC(=O)Nc1ccc(CNc2nc3cc(-c4ccsc4)sc3c(=O)n2C)cc1,4,x,0,x,x,13
Cc1cc(C)cc(OCC(=O)OCC(=O)NCc2ccco2)c1,-2,-1,5,-2,5,-3
Cc1ccc(C(=O)OCC(=O)c2ccc(S(=O)(=O)N3CCCCC3)cc2)o1,2,-19,32,53*,36,20
CC(C)Oc1nc(-c2ccc(Cl)cc2)nc2ccccc12,-3,-6,-6,7,13,-11
COCCN(CC(=O)NC1CCCCC1)C(=O)/C=C/C(=O)c1ccc(OC)cc1O,-5,x,62*,65*,x,18
CC(=O)OCC(=O)[C@@]12OC3(CCCC3)O[C@@H]1C[C@H]1[C@@H]3CCC4=CC(=O)C=C[C@]4(C)[C@@]3(F)[C@@H](O)C[C@@]12C,18*,-1,-7,6,11,5
Cc1[nH][nH]c(=O)c1C(c1c(C)[nH][nH]c1=O)c1cn(Cc2ccc(Cl)c(Cl)c2)c2ccccc12,0,x,54*,77*,x,31
NS(=O)(=O)c1ccc(S(=O)(=O)N2CCCC(c3ccccc3)C2)cc1 (centres undefined),5,x,-3,x,x,7
NNc1nc(-c2ccccc2)cs1,5,-5,19,59*,30,3
CCCCNC(=O)c1nc(C2CCN(S(=O)(=O)c3ccc(S(C)(=O)=O)cc3)CC2)oc1-c1ccccc1,1,x,x,x,x,14
CC(C)Nc1nc(NCCOc2ccccc2)c2sccc2n1,-3,x,-5,x,x,-6
CN1CCN(C(=O)c2cc3cc(F)ccc3[nH]2)CC1,3,0,-2,8,7,12
O=C1C=CC(=O)c2c(O)c(N3CCN(CCO)CC3)c(Cl)c(O)c21,8,x,66*,102*,x,-19
Cc1cccc(N2CCN(C(=O)c3cc4cc(F)ccc4[nH]3)CC2)c1C,-7,-2,14,-1,-5,92*
NC(=O)c1ccc(N=Nc2c(-c3ccccc3)[nH]n(-c3ccccc3)c2=O)cc1,x,-7,x,x,37,x
COc1ccc(C(=O)Oc2ccc(C)cc2)cc1S(=O)(=O)N1CCOCC1,-8,x,0,x,x,3
CCCN1C(=O)/C(=C2\SC(=S)N(c3c(C)n(C)n(-c4ccccc4)c3=O)C2=O)c2ccccc21,x,1,x,51*,-2,x
COc1cccc2sc(Nc3nc(-c4ccncc4)cs3)nc12,-4,0,32,30,19,73*
COc1ccc(Cn2cc(CN(C)C3CN(Cc4cn(Cc5ccc(OC)cc5)nn4)S(=O)(=O)C3)nn2)cc1 (centres undefined),-2,x,-6,x,x,-9
Cc1nc2ccc(C(=O)N(C)Cc3ccco3)cn2c1N(C)CC1CCCCC1,0,x,2,x,x,8
